# pEC50, pKi: −log10 of the molar value.
# Legend:
# [1] = molecular target: T1, Adenosine receptor A1 (Homo sapiens) (UniProt P30542); experiment: Displacement of [3H]DPCPX from human adenosine A1 receptor expressed in CHO cells at 10 uM; format: cell-based
# T1 sequence (whole entry): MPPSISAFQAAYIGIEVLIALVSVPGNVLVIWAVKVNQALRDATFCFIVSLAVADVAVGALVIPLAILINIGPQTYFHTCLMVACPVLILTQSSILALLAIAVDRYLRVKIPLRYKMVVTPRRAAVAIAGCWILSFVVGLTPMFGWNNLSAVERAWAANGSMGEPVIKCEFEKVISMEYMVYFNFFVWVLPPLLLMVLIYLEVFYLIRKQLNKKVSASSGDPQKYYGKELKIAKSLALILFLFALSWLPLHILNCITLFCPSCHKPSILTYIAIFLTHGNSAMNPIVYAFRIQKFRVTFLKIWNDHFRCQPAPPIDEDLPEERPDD
# Adenosine receptor A2a [2] = molecular target: T2, Adenosine receptor A2a (Homo sapiens, UniProt P29274); experiment: Displacement of [3H]NECA from human adenosine A2A receptor expressed in CHO cells at 10 uM; format: cell-based
# Adenosine receptor A1 [3] = molecular target: T3, Adenosine receptor A1 (Homo sapiens, UniProt P30542); experiment: Displacement of [3H]DPCPX from human adenosine A1 receptor expressed in CHO cells; format: cell-based
# T3 sequence (P30542 whole entry): T1 sequence (whole entry)
# Outline: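 Five concentrations in triplicate. IC50 by nonlinear regression, converted to Ki with Cheng-Prusoff. Means ± SEM of four assays.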
# Adenosine receptor A3 [4] = molecular target: T4, Adenosine receptor A3 (Homo sapiens, UniProt P0DMS8); experiment: Displacement of [125I]AB-MECA from human adenosine A3 receptor expressed in CHO cells; format: cell-based
# T4 sequence (P0DMS8 whole entry): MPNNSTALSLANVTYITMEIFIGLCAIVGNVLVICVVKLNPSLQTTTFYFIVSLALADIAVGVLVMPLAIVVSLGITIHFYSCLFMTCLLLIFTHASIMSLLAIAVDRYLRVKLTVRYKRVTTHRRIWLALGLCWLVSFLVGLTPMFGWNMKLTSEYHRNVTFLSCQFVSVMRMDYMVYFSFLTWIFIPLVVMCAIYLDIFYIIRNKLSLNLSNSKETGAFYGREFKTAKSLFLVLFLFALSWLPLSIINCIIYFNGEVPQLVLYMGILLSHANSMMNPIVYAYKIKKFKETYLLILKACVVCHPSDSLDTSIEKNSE
# Outline: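 Five displacer concentrations, each in triplicate. IC50 by nonlinear regression, converted to Ki with Cheng-Prusoff. Means ± SEM of four separate assays.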
# Adenosine receptor A2a [5] = molecular target: T2, Adenosine receptor A2a; experiment: Displacement of [3H]NECA from human adenosine A2A receptor expressed in CHO cells; format: cell-based
# [6] = molecular target: T5, Adenosine receptor A3 (Rattus norvegicus) (UniProt P28647); experiment: Antagonist activity at adenosine A3 receptor in Wistar rat hippocampal slices by prevention of glucose deprivation-induced synaptic impairment assessed as synaptic recovery at 100 nM; format: functional, tissue-based; design: scale not given: the % may be the effect or the level left; settings: Hippocampus
# T5 sequence (whole entry): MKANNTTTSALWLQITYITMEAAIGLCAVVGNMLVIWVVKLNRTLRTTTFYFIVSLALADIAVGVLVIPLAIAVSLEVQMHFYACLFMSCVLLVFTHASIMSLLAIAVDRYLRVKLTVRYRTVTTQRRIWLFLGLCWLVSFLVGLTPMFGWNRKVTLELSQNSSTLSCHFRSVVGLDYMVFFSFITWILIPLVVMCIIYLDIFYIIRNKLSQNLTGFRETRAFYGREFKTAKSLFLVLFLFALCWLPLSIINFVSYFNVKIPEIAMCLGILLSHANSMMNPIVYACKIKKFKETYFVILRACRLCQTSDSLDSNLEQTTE
# Outline: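 Male Wistar rat hippocampal slices (400 µm) superfused with oxygenated aCSF at 30-32 °C and 2 mL/min. CA1 fepsps were evoked from stratum radiatum. OGD was 7 min of glucose-free aCSF gassed with 95% N2-5% CO2. Antagonist (100 nM) was given from 10 min before until 5 min after OGD. Readout: fepsp amplitude at 15 min reperfusion as % of the 5-min pre-OGD baseline; n=5, one-way ANOVA with Newman-Keuls.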
# [7] = molecular target: T5, Adenosine receptor A3 (Rattus norvegicus); experiment: Displacement of [3H](R)-PIA from Wistar rat adenosine A3 receptor at 1 uM
# Outline: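 Rat testis membranes (0.1-0.2 mg protein) incubated with 4 nM [3H]-(R)-PIA and 150 nM DPCPX to block A1 sites. Buffer: 50 mM Tris/HCl pH 7.4, 1 mM EDTA, 10 mM MgCl2. Nonspecific binding defined with 15 µM (R)-PIA. Separation by filtration and scintillation counting. Result is % displacement at 1 µM.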
# Adenosine receptor A3 [8] = molecular target: T4, Adenosine receptor A3; experiment: Antagonist activity at human adenosine A3 receptor expressed in CHO cells assessed as inhibition of NECA-induced cAMP accumulation; format: functional, cell-based
# Outline: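 CHO cells stably expressing hA3 were plated and used after 48 h. They were preincubated 15 min at 37 °C with Ro 20-1724 (20 µM) and adenosine deaminase (1 U/mL). Compounds at several concentrations were then added with 100 nM NECA and 10 µM forskolin for 15 min at 37 °C. Lysis in 0.4 N HCl. cAMP was measured by competitive binding against [3H]cAMP (2 nM) with adrenal binding protein, 150 min at 4 °C. EC50 from sigmoid nonlinear regression.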
# Adenosine receptor A1 [9] = molecular target: T6, Adenosine receptor A1 (Rattus norvegicus, UniProt P25099); experiment: Displacement of [3H]DPCPX from Wistar rat adenosine A1 receptor
# T6 sequence (P25099 whole entry): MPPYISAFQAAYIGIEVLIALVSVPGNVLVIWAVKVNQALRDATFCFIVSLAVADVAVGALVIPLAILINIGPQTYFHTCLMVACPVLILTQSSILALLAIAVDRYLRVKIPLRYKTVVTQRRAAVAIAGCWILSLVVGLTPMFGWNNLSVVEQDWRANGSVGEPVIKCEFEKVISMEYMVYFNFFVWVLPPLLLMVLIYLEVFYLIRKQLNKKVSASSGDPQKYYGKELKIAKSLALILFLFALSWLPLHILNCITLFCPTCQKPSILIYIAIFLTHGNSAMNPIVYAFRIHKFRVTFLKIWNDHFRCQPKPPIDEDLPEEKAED
# Outline: (§1)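 Male Wistar rat cortex membranes (40-50 µg protein) incubated 180 min at 25 °C with 0.2-0.5 nM [3H]DPCPX. Buffer: 50 mM Tris/HCl, 2 mM MgCl2, pH 7.7. Run in triplicate. Nonspecific binding defined with 20 µM R-PIA. GF/C filtration; KD 0.51 nM.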
# [10] = molecular target: Adenosine receptor A2a (Rattus norvegicus) (UniProt P30543); experiment: Displacement of [3H]CGS 21680 from Wistar rat adenosine A2A receptor at 10 uM
# [11] = molecular target: T7, Adenosine receptor A3 (Homo sapiens) (UniProt P0DMS8); experiment: Displacement of [125I]AB-MECA from human adenosine A3 receptor expressed in CHO cells at 1 uM; format: cell-based
# T7 sequence (whole entry): T4 sequence (P0DMS8 whole entry)
# [12] = molecular target: T8, Adenosine receptor A1 (Rattus norvegicus) (UniProt P25099); experiment: Displacement of [3H]DPCPX from Wistar rat adenosine A1 receptor at 10 uM; outline: as §1
# T8 sequence (whole entry): T6 sequence (P25099 whole entry)
# T2 sequence (P29274 whole entry): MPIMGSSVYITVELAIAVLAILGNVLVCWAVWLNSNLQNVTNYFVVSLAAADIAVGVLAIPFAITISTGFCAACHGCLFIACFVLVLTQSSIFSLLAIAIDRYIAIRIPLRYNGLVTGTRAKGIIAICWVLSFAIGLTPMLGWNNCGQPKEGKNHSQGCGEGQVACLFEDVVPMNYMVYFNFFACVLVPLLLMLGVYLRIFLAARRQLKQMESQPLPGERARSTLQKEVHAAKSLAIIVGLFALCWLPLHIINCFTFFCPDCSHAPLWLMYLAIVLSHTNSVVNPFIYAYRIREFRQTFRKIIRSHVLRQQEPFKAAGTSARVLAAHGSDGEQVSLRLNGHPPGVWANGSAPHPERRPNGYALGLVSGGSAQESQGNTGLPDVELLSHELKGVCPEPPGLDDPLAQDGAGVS
# Chain of Adenosine receptor A2a (Rattus norvegicus) (P30543 whole entry): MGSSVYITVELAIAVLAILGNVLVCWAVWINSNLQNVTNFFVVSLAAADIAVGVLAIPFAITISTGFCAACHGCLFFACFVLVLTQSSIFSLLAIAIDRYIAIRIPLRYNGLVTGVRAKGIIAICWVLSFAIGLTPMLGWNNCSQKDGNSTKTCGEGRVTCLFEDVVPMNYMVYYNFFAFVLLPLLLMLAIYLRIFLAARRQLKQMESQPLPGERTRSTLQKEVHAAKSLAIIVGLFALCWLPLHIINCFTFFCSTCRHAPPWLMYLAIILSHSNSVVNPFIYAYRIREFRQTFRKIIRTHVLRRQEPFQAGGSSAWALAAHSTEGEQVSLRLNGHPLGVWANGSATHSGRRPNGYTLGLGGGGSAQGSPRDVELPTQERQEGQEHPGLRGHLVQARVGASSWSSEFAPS
Activity [1],Activity (Adenosine receptor A2a [2]),pKi (Adenosine receptor A1 [3]),pKi (Adenosine receptor A3 [4]),Compound,other results
,,7.40,,COc1ccc(-n2cc3c(n2)c(N)nc2ccccc23)cc1,
,4%,6.25,7.85,Cc1cccc(-n2cc3c(n2)c(NC(=O)C(c2ccccc2)c2ccccc2)nc2ccccc23)c1,
,,7.49,6.64,COc1cccc(-n2cc3c(n2)c(N)nc2ccccc23)c1,pKi (Adenosine receptor A2a [5]): 6.31
42%,20%,,7.63,Cc1cccc(-n2cc3c(n2)c(N(C(=O)c2ccccc2)C(=O)c2ccccc2)nc2ccccc23)c1,
,,6.18,,Nc1nc2ccccc2c2cn(-c3ccccc3)nc12,
,,7.24,8.37,Cc1cccc(-n2cc3c(n2)c(NC(=O)c2ccccc2)nc2ccccc23)c1,pKi (Adenosine receptor A2a [5]): 5.54
,20%,5.17,8.47,Cc1cccc(-n2cc3c(n2)c(NC(=O)NCc2ccccc2)nc2ccccc23)c1,
55%,21%,,8.25,Cc1ccc(-n2cc3c(n2)c(NC(=O)Cc2ccccc2)nc2ccccc23)cc1,
,,7.35,,Cc1ccc(-n2cc3c(n2)c(N)nc2ccccc23)cc1,pKi (Adenosine receptor A2a [5]): 6.48
,46%,7.92,,Cc1cccc(-n2cc3c(n2)c(=O)[nH]c2ccccc23)c1,
,26%,6.20,8.36,Cc1ccc(-n2cc3c(n2)c(NC(=O)c2ccccc2)nc2ccccc23)cc1,
,0%,5.54,6.99,COc1ccc(-n2cc3c(n2)c(NC(C)=O)nc2ccccc23)cc1,
,52%,7.85,8.14,COc1cccc(-n2cc3c(n2)c(=O)[nH]c2ccccc23)c1,
,43%,6.69,,O=c1[nH]c2ccccc2c2cn(-c3ccccc3)nc12,
,,7.68,,Cc1cccc(-n2cc3c(n2)c(N)nc2ccccc23)c1,pKi (Adenosine receptor A2a [5]): 6.64
,44%,7.54,,Cc1ccc(-n2cc3c(n2)c(=O)[nH]c2ccccc23)cc1,
,10%,6.69,7.51,CC(=O)Nc1nc2ccccc2c2cn(-c3cccc(C)c3)nc12,
,,6.34,6.91,CC(=O)Nc1nc2ccccc2c2cn(-c3ccc(C)cc3)nc12,pKi (Adenosine receptor A2a [5]): 5.82
0%,3%,,,CC(=O)Nc1nc2ccccc2c2cn(-c3ccccc3)nc12,
,24%,7.22,8.41,Cc1cccc(-n2cc3c(n2)c(NC(=O)Cc2ccccc2)nc2ccccc23)c1,

# Further lines, the molecule ahead of its results:
Compound,Activity [1],Activity (Adenosine receptor A2a [2]),pKi (Adenosine receptor A1 [3]),pKi (Adenosine receptor A3 [4]),other results
O=C(Cc1ccccc1)Nc1nc2ccccc2c2cn(-c3ccccc3)nc12,5%,15%,,,
COc1ccc(-n2cc3c(n2)c(NC(=O)Cc2ccccc2)nc2ccccc23)cc1,,51%,6.70,8.35,
Cc1ccc(-n2cc3c(n2)c(NC(=O)C(c2ccccc2)c2ccccc2)nc2ccccc23)cc1,32%,3%,,7.94,
O=C(Nc1nc2ccccc2c2cn(-c3ccccc3)nc12)C(c1ccccc1)c1ccccc1,0%,21%,,8.05,Activity [6]: 47%; Activity [7]: 30%; pEC50 (Adenosine receptor A3 [8]): 8.42; pKi (Adenosine receptor A1 [9]): 5.83; Activity [10]: 26%
Cc1ccc(-n2cc3c(n2)c(NC(=O)NCc2ccccc2)nc2ccccc23)cc1,5%,39%,,6.59,
O=c1[nH]c2ccccc2c2cn(Cc3ccccc3)nc12,8%,32%,,7.13,
O=C(Nc1nc2ccccc2c2cn(-c3ccccc3)nc12)c1ccccc1,0%,9%,,,
O=C(c1ccccc1)N(C(=O)c1ccccc1)c1nc2ccccc2c2cn(-c3ccccc3)nc12,0%,0%,,8.21,
COc1ccc(-n2cc3c(n2)c(NC(=O)NCc2ccccc2)nc2ccccc23)cc1,43%,0%,,,Activity [11]: 40%
O=c1[nH]c2ccccc2c2cn(-c3ccc([N+](=O)[O-])cc3)nc12,,0%,6.45,7.07,
O=C(NCc1ccccc1)Nc1nc2ccccc2c2cn(-c3ccccc3)nc12,0%,3%,,,
COc1ccc(-n2cc3c(n2)c(NC(=O)C(c2ccccc2)c2ccccc2)nc2ccccc23)cc1,47%,0%,,8.05,
COc1ccc(-n2cc3c(n2)c(NC(=O)c2ccccc2)nc2ccccc23)cc1,,39%,6.60,8.47,
Cc1ccc(-n2cc3c(n2)c(N(C(=O)c2ccccc2)C(=O)c2ccccc2)nc2ccccc23)cc1,32%,0%,,7.52,
COc1ccc(-n2cc3c(n2)c(N(C(=O)c2ccccc2)C(=O)c2ccccc2)nc2ccccc23)cc1,25%,7%,,7.76,Activity [6]: 84%; Activity [7]: 28%; Activity [12]: 11%; pEC50 (Adenosine receptor A3 [8]): 7.95; Activity [10]: 2%
COc1ccc(-n2cc3c(n2)c(=O)[nH]c2ccccc23)cc1,,25%,6.75,,

# — ChEMBL document CHEMBL1148732, “New 2-arylpyrazolo[3,4-c]quinoline derivatives as potent and selective human A3 adenosine receptor antagonists. Synthesis, pharmacological evaluation, and ligand-receptor modeling studies” (J Med Chem, 2007)
